Reference: ChEMBL document CHEMBL4270630
pEC50: −log10 of the molar value.

Columns and labels:
Influenza B virus [1] = assay: Antiviral activity against Influenza B virus B/Ned/537/05 infected in MDCK cells after 3 days by MTS assay; assay type: functional, organism-based; conditions: B/Ned/537/05, MDCK, 72 h
Procedure, shortened: (§1)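 Semi-confluent MDCK cells were infected at an MOI of 0.0004 PFU/cell in Ultra-MDCK infection medium with 2 μg/mL TPCK-trypsin, together with compounds. After 3 days at 35 °C, CPE was scored by microscopy and confirmed by MTS formazan viability. Values are means of two to five independent tests.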

Influenza A virus [2] = assay: Antiviral activity against Influenza A virus A/PR/8/34(H1N1) infected in MDCK cells assessed as reduction in virus-induced cytopathic effect after 3 days by microscopic method; assay type: functional, organism-based, A/Puerto Rico/8/1934(H1N1)
Procedure, shortened: as §1, with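 “viability. EC50 is the concentration giving 50% inhibition of virus-induced CPE.” for “viability.”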

MDCK = assay: Cytotoxicity against MDCK cells assessed as reduction in cell viability after 3 days by MTS assay; assay type: cell-based, Canis lupus familiaris; conditions: dog, mdck, 72 h
Influenza A virus [3] = assay: Antiviral activity against Influenza A virus A/PR/8/34(H1N1) infected in MDCK cells after 3 days by MTS assay; assay type: functional, organism-based, A/Puerto Rico/8/1934(H1N1)
Procedure, shortened: as §1, with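 “viability. EC50 is the concentration giving 50% inhibition of virus-induced CPE.” for “viability.”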

Influenza B virus [4] = assay: Antiviral activity against Influenza B virus B/Ned/537/05 infected in MDCK cells assessed as reduction in virus-induced cytopathic effect after 3 days by microscopic method; assay type: functional, organism-based; conditions: B/Ned/537/05, MDCK, 72 h; procedure, shortened: as §1
H3N2 subtype [5] = assay: Antiviral activity against Influenza A virus A/HK/7/87(H3N2) infected in MDCK cells assessed as reduction in virus-induced cytopathic effect after 3 days by microscopic method; assay type: functional, organism-based; conditions: A/Hong Kong/7/1987(H3N2), 72 h
Procedure, shortened: as §1, with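 “viability. EC50 is the concentration giving 50% inhibition of virus-induced CPE.” for “viability.”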

[6] = Cytotoxicity against MDCK cells assessed as alteration in cell morphology after 3 days by microscopic method; assay type: cell-based, Canis lupus familiaris; conditions: dog
Procedure, shortened: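 Mock-infected MDCK cells were treated with compounds in parallel with the antiviral assay, 3 days at 35 °C. MCC is the concentration causing minimal change in cell morphology by microscopy. CC50 is the 50% cytotoxic concentration by MTS formazan viability assay.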

Influenza A virus [7] = assay: Antiviral activity against Influenza A virus A/Virginia/ATCC3/2009(H1N1pdm) infected in MDCK cells after 3 days by MTS assay; assay type: functional, organism-based, Influenza A virus (A/Virginia/03/2009(H1N1)); conditions: 72 h
Procedure, shortened: as §1, with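 “viability. EC50 is the concentration giving 50% inhibition of virus-induced CPE.” for “viability.”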

H3N2 subtype [8] = assay: Antiviral activity against Influenza A virus A/HK/7/87(H3N2) infected in MDCK cells after 3 days by MTS assay; assay type: functional, organism-based; conditions: A/Hong Kong/7/1987(H3N2), 72 h
Procedure, shortened: as §1, with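 “viability. EC50 is the concentration giving 50% inhibition of virus-induced CPE.” for “viability.”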

Influenza A virus [9] = assay: Antiviral activity against Influenza A virus A/Virginia/ATCC3/2009(H1N1pdm) infected in MDCK cells assessed as reduction in virus-induced cytopathic effect after 3 days by microscopic method; assay type: functional, organism-based, Influenza A virus (A/Virginia/03/2009(H1N1)); conditions: 72 h
Procedure, shortened: as §1, with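 “viability. EC50 is the concentration giving 50% inhibition of virus-induced CPE.” for “viability.”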

Influenza B virus [10] = assay: Antiviral activity against Influenza B virus B/HK/05/72 infected in MDCK cells after 3 days by MTS assay; assay type: functional, organism-based; conditions: B/Hong Kong/05/1972, MDCK, 72 h
Procedure, shortened: as §1, with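 “viability. EC50 is the concentration giving 50% inhibition of virus-induced CPE.” for “viability.”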

Influenza B virus [11] = assay: Antiviral activity against Influenza B virus B/HK/05/72 infected in MDCK cells assessed as reduction in virus-induced cytopathic effect after 3 days by microscopic method; assay type: functional, organism-based; conditions: B/Hong Kong/05/1972, MDCK, 72 h
Procedure, shortened: as §1, with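 “viability. EC50 is the concentration giving 50% inhibition of virus-induced CPE.” for “viability.”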

[12] = Influenza A virus, A/Puerto Rico/8/1934(H1N1), MDCK, 72 h

Compound	pEC50 (Influenza B virus [1])	pEC50 (Influenza A virus [2]; [12])	CC50 (MDCK) [µM]	pEC50 (Influenza A virus [3]; [12])	pEC50 (Influenza B virus [4])	pEC50 (H3N2 subtype [5])	MCC at 72 h [6] [µM]	pEC50 (Influenza A virus [7])	pEC50 (H3N2 subtype [8])	pEC50 (Influenza A virus [9])	pEC50 (Influenza A virus [2]; mdck)	pEC50 (Influenza A virus [3]; mdck)	pEC50 (Influenza B virus [10])	pEC50 (Influenza B virus [11])
CC(=O)N[C@H]1[C@H]([C@H](O)[C@H](O)CO)OC(C(=O)O)=C[C@@H]1N=C(N)N [ZANAMIVIR]	8.21	7.39	> 100	6.72	8.10	4.70	> 100	4.52	5.49	5.72	–	–	–	–
NC(=O)c1ncn([C@@H]2O[C@H](CO)[C@@H](O)[C@H]2O)n1 [RIBAVIRIN]	–	–	–	–	–	4.89	> 100	–	5.23	–	5.08	5.04	–	–
CCCCCCCCCCCCSC1=C(SCCCCCCCCCCCC)C(=O)N(CCOCCOCCOCCOCc2cn(C3C(=O)N[C@@H]4Cc5ccc(c(Cl)c5)Oc5cc6cc(c5O)Oc5ccc(cc5Cl)[C@@H](O[C@@H]5O[C@H](CO)[C@@H](O)[C@H](O)[C@H]5NC(C)=O)[C@H]5NC(=O)[C@H](NC(O)[C@@H]6NC(=O)[C@@H](NC4=O)c4cc(O)cc(c4)Oc4cc3ccc4O)c3ccc(O)c(c3)-c3c(O)cc(O)cc3[C@H](C(=O)O)NC5=O)nn2)C1=O (stereo not given in full)	< 4.00	< 4.00	79	4.89	< 4.00	< 4.00	20	5.55	5.62	< 4.00	–	–	–	–
CCCSC1=C(SCCC)C(=O)N(CCOCCOCCOCCOCc2cn(C3C(=O)N[C@@H]4Cc5ccc(c(Cl)c5)Oc5cc6cc(c5O)Oc5ccc(cc5Cl)[C@@H](O[C@@H]5O[C@H](CO)[C@@H](O)[C@H](O)[C@H]5NC(C)=O)[C@H]5NC(=O)[C@H](NC(O)[C@@H]6NC(=O)[C@@H](NC4=O)c4cc(O)cc(c4)Oc4cc3ccc4O)c3ccc(O)c(c3)-c3c(O)cc(O)cc3[C@H](C(=O)O)NC5=O)nn2)C1=O (stereo not given in full)	–	< 4.00	38	< 4.00	–	5.21	20	5.11	≥ 5.11	< 4.00	–	–	< 4.00	< 4.00
CCCSC1=C(SCCC)C(=O)N([C@H]2C(=O)N[C@@H]3Cc4ccc(c(Cl)c4)Oc4cc5cc(c4O)Oc4ccc(cc4Cl)[C@@H](O[C@@H]4O[C@H](CO)[C@@H](O)[C@H](O)[C@H]4NC(C)=O)[C@H]4NC(=O)[C@H](NC(O)[C@@H]5NC(=O)[C@@H](NC3=O)c3cc(O)cc(c3)Oc3cc2ccc3O)c2ccc(O)c(c2)-c2c(O)cc(O)cc2[C@H](C(=O)O)NC4=O)C1=O (stereo not given in full)	5.14	< 4.00	18	< 4.00	< 4.00	< 4.00	20	5.70	< 4.00	5.74	–	–	–	–
CC(=O)N[C@H]1[C@H](O[C@@H]2c3ccc(c(Cl)c3)Oc3cc4cc(c3O)Oc3ccc(cc3Cl)C[C@H]3NC(=O)C(n5cc(CN6C(=O)C(SC[C@H]7O[C@@H]8OC(C)(C)O[C@@H]8[C@H]8OC(C)(C)O[C@H]87)=C(SC[C@H]7O[C@@H]8OC(C)(C)O[C@@H]8[C@H]8OC(C)(C)O[C@H]87)C6=O)nn5)c5ccc(O)c(c5)Oc5cc(O)cc(c5)[C@H](NC3=O)C(=O)N[C@H]4C(O)N[C@H]3C(=O)N[C@H]2C(=O)N[C@@H](C(=O)O)c2cc(O)cc(O)c2-c2cc3ccc2O)O[C@H](CO)[C@@H](O)[C@@H]1O (stereo not given in full)	–	< 4.00	18	< 4.00	–	< 4.00	20	< 4.00	< 4.00	< 4.00	–	–	< 4.00	< 4.00
CCCCCCCCSC1=C(SCCCCCCCC)C(=O)N(CCOCCOCCOCCOCc2cn(C3C(=O)N[C@@H]4Cc5ccc(c(Cl)c5)Oc5cc6cc(c5O)Oc5ccc(cc5Cl)[C@@H](O[C@@H]5O[C@H](CO)[C@@H](O)[C@H](O)[C@H]5NC(C)=O)[C@H]5NC(=O)[C@H](NC(O)[C@@H]6NC(=O)[C@@H](NC4=O)c4cc(O)cc(c4)Oc4cc3ccc4O)c3ccc(O)c(c3)-c3c(O)cc(O)cc3[C@H](C(=O)O)NC5=O)nn2)C1=O (stereo not given in full)	–	5.89	19	5.70	–	6.04	≥ 4	≥ 6.10	≥ 6.10	≥ 5.85	–	–	< 4.70	< 4.70
